Source: PubChem (several laboratories)
In the library only some 2% were active in any assay of this set; here they are far more common.
NR2E3 ag-1: agonists of human nuclear receptor NR2E3; 0.12% of 320,000 active; GST-NR2E3/biotin-RetCOR TR-FRET, 1536-well; AID 2300; inhibition of corepressor binding, % at 4.78 µM;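 active = percent inhibition above the cutoff of mean plus 3 SD of all tested compounds, set per screening campaign, cut at about 20% in these data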
Target sequence (Q9Y5X4 whole entry, looked up): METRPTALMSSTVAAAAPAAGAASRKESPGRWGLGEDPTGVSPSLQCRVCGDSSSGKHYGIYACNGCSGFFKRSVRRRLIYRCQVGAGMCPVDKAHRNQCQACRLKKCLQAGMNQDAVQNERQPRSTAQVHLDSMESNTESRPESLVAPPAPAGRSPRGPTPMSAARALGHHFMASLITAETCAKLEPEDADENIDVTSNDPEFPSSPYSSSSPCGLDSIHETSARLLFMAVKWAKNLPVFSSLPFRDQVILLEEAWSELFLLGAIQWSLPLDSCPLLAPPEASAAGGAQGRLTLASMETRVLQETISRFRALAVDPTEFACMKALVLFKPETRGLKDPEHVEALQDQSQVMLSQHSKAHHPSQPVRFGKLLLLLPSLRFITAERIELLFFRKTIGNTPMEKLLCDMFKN
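System: GST-tagged NR2E3 plus biotinylated RetCOR corepressor; Buffer or medium: pH 7.5 Tris-based buffer; Probe or stimulus: RetCOR corepressor, biotinylated, 7 nM; Doses: compound at 4.8 µM, single dose; Schedule: 5 h incubation at 4 °C; Technique: time-resolved FRET; Evaluation: percent inhibition of TR-FRET ratio; Replication: one well per compound, singlicate testing.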
Myeloid diff MLP: myeloid differentiation induction. 1% of 360,000 active. calls only at 10 µM. ER-HoxA9 myeloid progenitors, lysozyme-GFP differentiation, flow cytometry;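 active = normalized GFP-positive differentiation at or above the plate's own cutoff, the solvent-only control mean plus 3 SD; inconclusive = no clear call, values can overlap the other calls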;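 also: cells exposed to compound for four days before flow analysis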
T cell modulator: modulates CD8 T cell binding to vesicles. 2C CD8+ T cell-vesicle binding, flow cytometry; hits give low values. response (vesicle binding), % at 7 µM. 0.068% of 330,000 active;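 active = response, share of CD8 T cells binding vesicles, and their 90th percentile fluorescence all below set limits, cut at about 80% in these data, passing the limit was not always enough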;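 also: values below 100% mean blocked vesicle binding to the CD8+ T cells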
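incubation = binding step 1.5 h, 37 °C, antibody labelling 20 min, ice | test system = 2C mouse CD8+ T cells | read-out basis = percent CD8+ FL2 mean versus row control | controls = Peptide-free naked vesicles (low) and QL9 vesicles with 0.7% DMSO vehicle (high) | detection = flow cytometry of vesicle-bound cells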
GAA850 FXN act: activators of GAA850 frataxin (FXN) promoter. HEK293 lucGAA850 FXN promoter luciferase reporter, 24 h; percent of 10 µM SAHA response. activation, % at 6 µM. 0.56% of 360,000 active;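 active = activation above the average of all compounds screened plus 3 SD, cutoff fixed separately per campaign, cut at about 7.5% in these data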
NR2E3 ag-2: activates human NR2E3 receptor; AID 602229; inhibition of corepressor binding, % at 3.98 µM; 0.35% of 360,000 active; Q9Y5X4; CHO-S Gal4-NCOR/VP16-NR2E3 two-hybrid, luciferase;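 active = inhibition above the mean of all tested compounds plus 3 SD, cut at about 70% in these data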;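 also: higher means lower luciferase signal from less NR2E3 corepressor binding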
Myeloid diff CP1: promotes myeloid progenitor differentiation; shares compounds with Myeloid diff MLP; ER-HoxA9 myeloid progenitors, GFP/Mac1 double-positive flow; calls only; 2% of 2,300 active;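 active = share of green or green-and-red cells above 9 and 9% in run 1 or 4 and 3% in run 2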
GFP autofluor: counter-screen for myeloid differentiation promoters: compound fluorescence; shares compounds with Myeloid diff MLP; ER-HoxA9 myeloid progenitors, no estrogen, GFP autofluorescence flow cytometry; vehicle wells 0%, positive control 100%; fluorescence response, % (test concentration not listed); 7.4% of 2,300 active; AID 651707;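 active = over 5% cells positive for green fluorescent reporter, or over 2% positive for both it and APC stain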
Calls only; . = inactive; ? = inconclusive; / = no result given; + = active, no number.

SMILES	NR2E3 ag-1	Myeloid diff MLP	T cell modulator	GAA850 FXN act	NR2E3 ag-2	Myeloid diff CP1	GFP autofluor
Cn1ncc(Br)c1C(=O)N1CCCC1	.	.	.	.	.	/	/
Cc1c(OC(C)C(=O)N2C[C@H]3C[C@@H](C2)c2cccc(=O)n2C3)ccc2c3c(c(=O)oc12)CCC3 (some centres not stated)	.	.	.	.	.	/	/
Cc1ccccc1-c1cccc([C@@H]2C[C@H]3[C@H](CON3C)CN2Cc2ccccc2)c1	/	.	/	.	.	/	/
Cc1ccc(NC(=S)Nc2cccc3cnccc23)cc1C	.	.	.	.	.	.	.
O=C(CCl)N(C1CCCC1)C1CCS(=O)(=O)C1 (configuration not stated)	.	.	.	.	.	/	/
Cc1c(C(=O)N2CCC(C)CC2)oc2ccc3c(c12)C(O)CC1(CCCCC1)O3 (configuration not stated)	.	+	.	.	.	.	.
CC(C)(C)OC(=O)NCCc1nnc(SCc2ccccc2Cl)o1	.	.	.	.	.	.	.
O=C(COC(=O)c1ccc(Br)o1)Nc1nc2ccccc2s1	.	.	.	.	.	/	/
O=C(NCCc1ccccc1F)C1CCCN(c2nc3ccccc3s2)C1 (configuration not stated)	.	.	.	.	.	/	/
Cc1csc(=O)n1CCC(=O)OCC(=O)Nc1ncc(Cl)cc1Cl	.	.	.	.	.	/	/
COc1ccc(Cn2nnnc2CN2CCc3ccccc32)cc1	.	+	.	.	.	.	.
CC(=O)CCC(=O)CNC(=O)CC[C@H]1O[C@@H](n2ccc(=O)[nH]c2=O)[C@H](O)[C@@H]1O	/	.	/	/	.	/	/
O=C(O)C1CCCC2CN3CCc4c([nH]c5ccccc45)C3C(O)C21 (configuration not stated)	.	.	.	.	.	.	.
Cc1cnc(C(=O)OCC(=O)NC23CC4CC(CC(C4)C2)C3)cn1	.	.	.	.	.	/	/
CCCC[C@@H]1CNC(=O)C(=O)N1CCCCC1CCCCC1	/	.	/	/	.	/	/
O=S1(=O)N=C(N2CCN(Cc3ccccc3)CC2)c2ccccc21	.	+	.	.	.	.	.
Cn1cc(CC(=O)N2CCN(c3ccc(Cl)cc3)CC2)c2ccccc21	.	.	.	.	.	.	.
CSc1nc(N)nc(SCC(=O)Nc2ccc(Cl)cc2)c1C#N	.	.	.	.	.	.	.
CC(=O)c1ccc(-c2cnc3c(NC=O)cc(-c4ccccc4Oc4ccccc4)cn23)cc1	/	.	/	.	.	.	.
COc1ccc(NC(=O)C(=O)c2cn(CC(=O)N3CCCC3)c3ccccc23)c(OC)c1	.	.	.	.	.	/	/
O=C(CN1CCN(C(=O)c2cc(C3CC3)nn2-c2ccccc2)CC1)Nc1ccc(F)cc1	/	.	/	.	.	/	/
CC(C)(C)OC(=O)N[C@H](C(=O)OC(C)(C)C)c1ccc2ccccc2c1	.	+	.	.	.	.	.
Cc1cccc(Cn2ncc(Cl)c(Cl)c2=O)c1	.	.	.	.	.	.	.
CCc1nc2c(OCc3ccc(Cl)cc3Cl)cccn2c1N(C)C(=O)CC(C)C	/	.	/	.	.	/	/
CCN(CC)S(=O)(=O)c1ccc(N/N=C(\C)c2cccnc2)nc1	.	.	.	.	.	/	/
SMILES	NR2E3 ag-1	Myeloid diff MLP	T cell modulator	GAA850 FXN act	NR2E3 ag-2	Myeloid diff CP1	GFP autofluor
Cc1cccc(C(=O)N[C@H](C(=O)Nc2cccc(S(=O)(=O)N3CCCC3)c2)C(C)C)c1	.	.	.	.	.	.	.
CN(C)CCCNc1oc(-c2ccccc2Cl)nc1S(=O)(=O)c1ccc(F)cc1	.	.	.	.	.	/	/
O=C(CCC(=O)N1CCOc2ccc(Cl)cc21)NCCCN1CCN(c2ccccc2F)CC1	.	.	.	.	.	.	.
O=C1Nc2ccccc2-c2nnnn2C1N1CCCCC1 (configuration not stated)	/	.	/	/	/	/	/
O=C(C=Cc1ccccn1)c1ccccc1	/	/	/	.	.	/	/
CN1OC[C@@H]2CN(S(=O)(=O)c3cc(Cl)cc(Cl)c3)[C@H](c3ccc(-c4ccc(C#N)cc4)cc3)C[C@@H]21	/	.	/	/	.	/	/
CCOC(=O)c1sc2nc3c(SCCC#N)cc(C(=O)c4cc(F)ccc4O)cn3c(=O)c2c1C	.	+	.	.	.	.	.
O=C(CC(O)c1ccccc1)Nc1ccccn1 (configuration not stated)	/	.	/	.	.	/	/
Cc1ccc(F)c(NC=C2C(=O)OC(C)(C)OC2=O)c1	.	.	.	.	.	.	.
O=C(O)c1ccc(O)c(O)c1	.	.	.	.	.	/	/
CC1CCN(C(=S)Nc2cccc(S(=O)(=O)N(C)C)c2)CC1	.	+	.	.	.	.	.
O=C(O)CC(CC(=O)Nc1nncs1)c1ccccc1 (configuration not stated)	.	.	.	.	.	/	/
COCCn1nnnc1CN1CCN2CCCC2C1 (configuration not stated)	.	+	.	.	.	.	.
Cc1nc(SCC(=O)Nc2ccccc2C(F)(F)F)c2c(=O)n(C)c(=O)n(C)c2n1	.	+	.	.	.	.	.
CN1/C(=C/C(=S)NC(=O)C2CCC2)C(C)(C)c2ccccc21	.	.	.	.	.	.	.
COc1ccc(CCNC(=O)CCc2cc(OC)c(OC)c(OC)c2)cc1OC	.	.	.	.	.	/	/
O=C(O)c1ccc(-c2ccc(O)c(F)c2)cc1	.	.	.	.	.	.	.
COc1ccc(S(=O)(=O)N2CCOCC2)cc1NC(=O)CCOc1ccc(C(C)(C)C)cc1	/	.	/	.	.	/	/
Cc1ccc(NC(=O)Cn2cc(C=O)c3ccccc32)cc1	.	.	.	.	.	/	/
COc1ccccc1-c1cc(C(=O)NC2CCN(C)CC2)c2ccc(Cl)c(C)c2n1	.	+	.	.	.	.	.
CCOc1ccc(NC(=O)c2cccc3ccccc23)cc1	.	+	.	.	.	.	.
CCCCc1nnc(NC(=O)CSc2nc(O)c(-c3ccccc3)c(=O)[nH]2)s1	.	.	.	.	.	/	/
CCOC(=O)c1ccc(NC(=O)NC2=NCCS2)cc1	/	?	/	.	.	/	/
Cc1nn(Cc2ccccc2)c(Cl)c1C(=O)OCc1nnc(-c2ccc(Cl)cc2)o1	.	+	.	.	.	.	.
O=C(CN1C(=O)C2CCCCC2C1=O)N1CCN(c2ccc(F)cc2)CC1 (configuration not stated)	.	+	.	.	.	.	.
O=C1c2ccccc2NC(c2ccc(O)c(O)c2)N1c1ccccc1Cl (configuration not stated)	.	.	.	.	.	/	/
Cc1nc(C(F)(F)F)ccc1C(=O)N1CCC1(C)C(=O)NS(C)(=O)=O (configuration not stated)	/	.	/	.	.	/	/
COc1ccc(S(=O)(=O)N2CCCCC2)cc1NC(=O)c1cccc(S(=O)(=O)N2CC(C)OC(C)C2)c1 (configuration not stated)	/	.	/	.	.	/	/
Cc1ccc(NC(=O)CSc2ncnc3ccccc23)cc1S(=O)(=O)N1CCCCCC1	.	+	.	.	.	.	.
